Laboratory results from ChEMBL document CHEMBL1144497 (Bioorg Med Chem, 2007).
pIC50: −log10 of the molar value. Values after ≈ are worked out from the molar mass of the structure shown.

Columns and labels:
[1] = Solubility in sodium phosphate buffer at pH 7.4; assay type: physicochemical
[2] = Solubility in oil; assay type: physicochemical
Liver carboxylesterase 1 = target: T1, Liver carboxylesterase 1 (Homo sapiens, UniProt P23141); test: Activity of human recombinant carboxylesterase 1 assessed as AUDA hydrolysis; parameters: scale not given: the % may be the effect or the level left
T1 sequence (P23141 whole entry): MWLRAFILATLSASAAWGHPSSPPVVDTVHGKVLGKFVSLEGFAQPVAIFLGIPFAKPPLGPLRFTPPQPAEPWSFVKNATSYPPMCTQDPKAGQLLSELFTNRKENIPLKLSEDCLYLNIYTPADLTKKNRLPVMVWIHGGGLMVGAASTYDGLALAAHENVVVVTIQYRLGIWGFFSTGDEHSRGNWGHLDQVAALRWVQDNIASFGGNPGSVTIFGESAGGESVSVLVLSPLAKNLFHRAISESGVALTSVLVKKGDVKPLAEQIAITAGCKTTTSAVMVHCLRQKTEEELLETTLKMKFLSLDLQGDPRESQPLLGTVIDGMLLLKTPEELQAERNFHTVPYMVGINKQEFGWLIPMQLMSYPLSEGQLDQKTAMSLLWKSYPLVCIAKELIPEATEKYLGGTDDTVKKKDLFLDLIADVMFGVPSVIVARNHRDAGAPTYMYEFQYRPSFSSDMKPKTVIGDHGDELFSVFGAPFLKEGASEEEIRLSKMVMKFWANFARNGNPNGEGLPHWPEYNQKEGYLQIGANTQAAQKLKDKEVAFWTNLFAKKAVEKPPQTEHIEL

Cocaine esterase = target: T2, Cocaine esterase (Homo sapiens, UniProt O00748); test: Activity of human recombinant carboxylesterase 2 assessed as AUDA hydrolysis; parameters: concentration or dose not given beside the values
T2 sequence (O00748 whole entry): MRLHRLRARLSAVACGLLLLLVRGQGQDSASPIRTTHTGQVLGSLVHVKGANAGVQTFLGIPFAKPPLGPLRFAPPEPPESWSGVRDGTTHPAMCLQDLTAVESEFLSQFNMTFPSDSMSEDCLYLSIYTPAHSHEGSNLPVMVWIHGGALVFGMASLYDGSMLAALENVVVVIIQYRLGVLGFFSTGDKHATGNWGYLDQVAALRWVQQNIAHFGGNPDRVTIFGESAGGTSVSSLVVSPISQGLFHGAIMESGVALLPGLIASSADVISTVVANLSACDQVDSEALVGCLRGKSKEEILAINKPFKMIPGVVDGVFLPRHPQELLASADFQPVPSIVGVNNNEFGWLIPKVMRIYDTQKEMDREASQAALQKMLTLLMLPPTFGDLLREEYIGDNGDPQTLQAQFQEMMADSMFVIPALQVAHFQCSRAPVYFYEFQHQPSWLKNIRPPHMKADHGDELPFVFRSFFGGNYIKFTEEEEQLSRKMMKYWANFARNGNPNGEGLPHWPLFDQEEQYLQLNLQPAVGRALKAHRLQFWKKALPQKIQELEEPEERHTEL
Method in brief: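 Ester (100 μM) was incubated with purified baculovirus-expressed human carboxylesterase (hCE-1 or hCE-2, 5 μg; 333 nM) in 0.1 M sodium phosphate pH 7.4 at 37°C. Sampling was at 0, 30 and 60 min, with 60 min reported. Percent free acid (AUDA) formed was measured by LC-MS/MS. Values are averages of three separate measurements.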

Mus musculus [3] = test: Cmax in Swiss Webster mouse at 5 mg/kg, po; assay type: ADME, organism-based; parameters: dose 5 mg/kg, route oral; conditions: in vivo
Method in brief: (§1)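 Male Swiss Webster mice, 7 weeks old, dosed by oral gavage at 5 mg/kg in olive oil. AUDA was measured in blood by LC-MS/MS. Cmax, AUC to terminal time and T1/2 were calculated from AUDA blood concentrations.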

Mus musculus [4] = test: AUC in Swiss Webster mouse at 5 mg/kg, po; assay type: ADME, organism-based, Plasma; parameters: dose 5 mg/kg, route oral; conditions: in vivo; method in brief: as §1
Mus musculus [5] = test: Half life in Swiss Webster mouse at 5 mg/kg, po; assay type: ADME, organism-based; parameters: dose 5 mg/kg, route oral; conditions: in vivo
[6] = target: T3, Bifunctional epoxide hydrolase 2 (Homo sapiens, UniProt P34913); test: Inhibition of human soluble epoxide hydrolase by fluorescent based assay
T3 sequence (P34913 whole entry): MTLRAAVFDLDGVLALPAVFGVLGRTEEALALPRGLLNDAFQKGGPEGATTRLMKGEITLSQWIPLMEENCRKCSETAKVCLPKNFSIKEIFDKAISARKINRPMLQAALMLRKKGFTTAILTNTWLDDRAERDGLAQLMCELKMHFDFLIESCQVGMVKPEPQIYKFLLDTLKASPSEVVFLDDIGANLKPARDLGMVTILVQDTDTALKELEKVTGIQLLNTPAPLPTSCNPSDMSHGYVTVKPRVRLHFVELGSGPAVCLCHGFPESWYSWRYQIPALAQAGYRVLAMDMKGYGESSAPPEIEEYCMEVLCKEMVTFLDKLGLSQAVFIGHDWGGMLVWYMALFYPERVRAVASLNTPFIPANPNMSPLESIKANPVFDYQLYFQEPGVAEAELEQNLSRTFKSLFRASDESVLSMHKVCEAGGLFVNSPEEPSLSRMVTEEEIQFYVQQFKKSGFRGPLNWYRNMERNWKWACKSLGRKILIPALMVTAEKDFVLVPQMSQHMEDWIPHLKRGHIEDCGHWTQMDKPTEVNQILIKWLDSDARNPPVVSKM

[7] = target: T4, Bifunctional epoxide hydrolase 2 (Mus musculus, UniProt P34914); test: Inhibition of mouse soluble epoxide hydrolase by spectrometric based assay
T4 sequence (P34914 whole entry): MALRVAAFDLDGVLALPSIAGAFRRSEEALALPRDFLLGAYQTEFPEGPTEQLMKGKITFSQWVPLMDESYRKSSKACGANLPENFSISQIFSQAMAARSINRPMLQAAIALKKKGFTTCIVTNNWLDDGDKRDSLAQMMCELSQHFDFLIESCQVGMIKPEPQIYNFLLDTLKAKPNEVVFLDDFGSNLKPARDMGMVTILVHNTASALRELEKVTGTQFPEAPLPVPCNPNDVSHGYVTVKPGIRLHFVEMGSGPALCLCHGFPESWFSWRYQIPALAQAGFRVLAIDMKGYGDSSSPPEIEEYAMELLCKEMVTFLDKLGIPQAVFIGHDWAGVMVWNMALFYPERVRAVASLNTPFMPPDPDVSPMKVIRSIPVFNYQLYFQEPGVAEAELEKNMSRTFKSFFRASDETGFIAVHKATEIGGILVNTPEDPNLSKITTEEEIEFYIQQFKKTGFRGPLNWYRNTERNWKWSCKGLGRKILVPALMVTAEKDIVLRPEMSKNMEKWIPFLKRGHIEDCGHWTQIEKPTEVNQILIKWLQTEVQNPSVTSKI

[8] = target: T3, Bifunctional epoxide hydrolase 2; test: Inhibition of human soluble epoxide hydrolase by spectrometric based assay

Row | solubility [1] [µg/mL] | solubility [2] [µg/mL] | Activity (Liver carboxylesterase 1) [%] | Activity (Cocaine esterase) [%] | Cmax (Mus musculus [3]) [ng/mL] | AUC (Mus musculus [4]) [ng·h/mL] | t1/2 (Mus musculus [5]) [h] | pIC50 [6] | pIC50 [7] | pIC50 [8] | Structure (SMILES)
1 | 35 (≈ 89.2 µM) | 5000 (≈ 12700 µM) | 100 | 100 | 26.9 | 87 | 2.3 |  |  |  | O=C(O)CCCCCCCCCCCNC(=O)NC12CC3CC(CC(C3)C1)C2
2 | 5 (≈ 11.1 µM) | 25000 (≈ 55700 µM) | 41 | 39 | 39.5 | 96 |  |  |  |  | CCCCOC(=O)CCCCCCCCCCCNC(=O)NC12CC3CC(CC(C3)C1)C2
3 |  |  |  |  |  |  |  | 8.80 |  |  | CCOC(=O)CCCCCCCCCCCNC(=O)NC12CC3CC(CC(C3)C1)C2
4 |  |  |  |  |  |  |  | 8.74 |  |  | C#CCOC(=O)CCCCCCCCCCCNC(=O)NC12CC3CC(CC(C3)C1)C2
5 | 38 (≈ 52.6 µM) | 2000 (≈ 2770 µM) |  |  |  |  |  | 8.12 | 7.30 | 7.00 | CCCCCCCCC(NC(=O)CCCCCCCCCCCNC(=O)NC12CC3CC(CC(C3)C1)C2)C(=O)N[C@H]1O[C@@H](CO)[C@H](O)[C@@H](O)[C@@H]1O (stereo partly drawn)
6 |  |  |  |  |  |  |  | 8.64 |  |  | COC(=O)CCCCCCCCCCCNC(=O)NC12CC3CC(CC(C3)C1)C2
7 |  |  |  |  |  |  |  | 9.00 |  |  | CCCOC(=O)CCCCCCCCCCCNC(=O)NC12CC3CC(CC(C3)C1)C2
8 | 1.7 (≈ 3.79 µM) | 17000 (≈ 37900 µM) | 55 | 33 | 42.9 | 110 |  | 8.92 |  |  | CC(C)COC(=O)CCCCCCCCCCCNC(=O)NC12CC3CC(CC(C3)C1)C2
9 |  |  |  |  |  |  |  | 8.70 |  |  | O=C(NCCCCCCCCCCCC(=O)OCc1ccccc1)NC12CC3CC(CC(C3)C1)C2
10 | 5 (≈ 11.1 µM) | 27000 (≈ 60200 µM) |  | 26 | 13.1 | 47 | 3.8 | 9.15 |  |  | CCC(C)OC(=O)CCCCCCCCCCCNC(=O)NC12CC3CC(CC(C3)C1)C2 (stereo not drawn)
11 |  |  |  |  |  |  |  | 8.12 | 7.30 | 6.66 | O=C(CCCCCCCCCCCNC(=O)NC12CC3CC(CC(C3)C1)C2)NCC(=O)N[C@H]1O[C@@H](CO)[C@H](O)[C@@H](O)[C@@H]1O
12 |  |  |  |  |  |  |  | 9.00 |  |  | C=CCOC(=O)CCCCCCCCCCCNC(=O)NC12CC3CC(CC(C3)C1)C2
13 | 10 (≈ 21.3 µM) |  |  |  |  |  |  |  |  |  | CS(=O)(=O)NC(=O)CCCCCCCCCCCNC(=O)NC12CC3CC(CC(C3)C1)C2
14 |  |  |  |  |  |  |  | 8.82 | 7.30 | 6.64 | O=C(NCCCCCCCCCCCC(=O)OC12CC3CC(CC(C3)C1)C2)NC12CC3CC(CC(C3)C1)C2
15 | 7 (≈ 16.1 µM) | 12000 (≈ 27600 µM) | 72 | 39 | 29.6 | 84 | 1.9 | 8.96 |  |  | CC(C)OC(=O)CCCCCCCCCCCNC(=O)NC12CC3CC(CC(C3)C1)C2
